Experimental data published in ChEMBL document CHEMBL1140194, “Convenient access to 1,3,4-trisubstituted pyrazoles carrying 5-nitrothiophene moiety via 1,3-dipolar cycloaddition of sydnones with acetylenic ketones and their antimicrobial evaluation” (2008).
≈ marks a conversion by molar mass, not a printed value.

What was measured:
Assay type in all cases: functional
Staphylococcus aureus = experiment: Antimicrobial activity against Staphylococcus aureus ATCC 25923 after 16 to 18 hrs by serial dilution method
How it was run: (§1)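 Compounds were dissolved in dimethylformamide as stock. An 18-h broth culture was inoculated by loop into nutrient broth and grown 4 h at 37 °C. Stock was serially diluted by 0.5 mL transfers across tubes 1–10, with tube 11 as growth control. About 0.5 mL diluted culture was added per tube, then incubated at 37 °C for 16–18 h. Reference drugs: nitrofurazone for bacteria, fluconazole for Candida.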

Escherichia coli = experiment: Antimicrobial activity against sEscherichia coli ATCC 25922 after 16 to 18 hrs by serial dilution method; how it was run: as §1
Pseudomonas aeruginosa = experiment: Antimicrobial activity against sPseudomonas aeruginosa ATCC 27853 after 16 to 18 hrs by serial dilution method; how it was run: as §1
Bacillus subtilis = experiment: Antimicrobial activity against Bacillus subtilis after 16 to 18 hrs by serial dilution method; how it was run: as §1
Candida albicans = experiment: Antimicrobial activity against Candida albicans NCIM 3100 after 16 to 18 hrs by serial dilution method; how it was run: as §1

Compound: O=C(c1ccccc1)c1cn(-c2ccccc2)nc1-c1ccc([N+](=O)[O-])s1
- MIC (Staphylococcus aureus): 0.25 µg/mL (≈ 0.666 µM)
- MIC (Escherichia coli): 0.25 µg/mL (≈ 0.666 µM)
- MIC (Pseudomonas aeruginosa): 0.25 µg/mL (≈ 0.666 µM)
- MIC (Bacillus subtilis): 0.25 µg/mL (≈ 0.666 µM)
- MIC (Candida albicans): 0.25 µg/mL (≈ 0.666 µM)

Compound: Cc1ccc(C(=O)c2cn(-c3ccc(C)cc3)nc2-c2ccc([N+](=O)[O-])s2)cc1
- MIC (Staphylococcus aureus): 0.125 µg/mL (≈ 0.31 µM)
- MIC (Escherichia coli): 0.125 µg/mL (≈ 0.31 µM)
- MIC (Pseudomonas aeruginosa): 0.125 µg/mL (≈ 0.31 µM)
- MIC (Bacillus subtilis): 0.125 µg/mL (≈ 0.31 µM)
- MIC (Candida albicans): 0.125 µg/mL (≈ 0.31 µM)

Compound: Cc1ccc(-n2cc(C(=O)c3ccc(Cl)cc3)c(-c3ccc([N+](=O)[O-])s3)n2)cc1
- MIC (Staphylococcus aureus): 0.125 µg/mL (≈ 0.295 µM)
- MIC (Escherichia coli): 0.125 µg/mL (≈ 0.295 µM)
- MIC (Pseudomonas aeruginosa): 0.125 µg/mL (≈ 0.295 µM)
- MIC (Bacillus subtilis): 0.125 µg/mL (≈ 0.295 µM)
- MIC (Candida albicans): 0.125 µg/mL (≈ 0.295 µM)

Compound: Cc1ccc(-n2cc(C(=O)c3ccccc3)c(-c3ccc([N+](=O)[O-])s3)n2)cc1
- MIC (Staphylococcus aureus): 0.25 µg/mL (≈ 0.642 µM)
- MIC (Escherichia coli): 0.25 µg/mL (≈ 0.642 µM)
- MIC (Pseudomonas aeruginosa): 0.25 µg/mL (≈ 0.642 µM)
- MIC (Bacillus subtilis): 0.25 µg/mL (≈ 0.642 µM)
- MIC (Candida albicans): 0.25 µg/mL (≈ 0.642 µM)

Compound: Cc1ccc(C(=O)c2cn(-c3ccccc3)nc2-c2ccc([N+](=O)[O-])s2)cc1
- MIC (Staphylococcus aureus): 0.25 µg/mL (≈ 0.642 µM)
- MIC (Escherichia coli): 0.25 µg/mL (≈ 0.642 µM)
- MIC (Pseudomonas aeruginosa): 0.25 µg/mL (≈ 0.642 µM)
- MIC (Bacillus subtilis): 0.25 µg/mL (≈ 0.642 µM)
- MIC (Candida albicans): 0.25 µg/mL (≈ 0.642 µM)

Compound: COc1ccc(-n2cc(C(=O)c3ccc(Cl)cc3)c(-c3ccc([N+](=O)[O-])s3)n2)cc1
- MIC (Staphylococcus aureus): 0.25 µg/mL (≈ 0.568 µM)
- MIC (Escherichia coli): 0.25 µg/mL (≈ 0.568 µM)
- MIC (Pseudomonas aeruginosa): 0.25 µg/mL (≈ 0.568 µM)
- MIC (Bacillus subtilis): 0.25 µg/mL (≈ 0.568 µM)
- MIC (Candida albicans): 0.125 µg/mL (≈ 0.284 µM)

Compound: COc1ccc(-n2cc(C(=O)c3ccccc3)c(-c3ccc([N+](=O)[O-])s3)n2)cc1
- MIC (Staphylococcus aureus): 0.25 µg/mL (≈ 0.617 µM)
- MIC (Escherichia coli): 0.25 µg/mL (≈ 0.617 µM)
- MIC (Pseudomonas aeruginosa): 0.25 µg/mL (≈ 0.617 µM)
- MIC (Bacillus subtilis): 0.25 µg/mL (≈ 0.617 µM)
- MIC (Candida albicans): 0.25 µg/mL (≈ 0.617 µM)

Compound: COc1ccc(C(=O)c2cn(-c3ccccc3)nc2-c2ccc([N+](=O)[O-])s2)cc1
- MIC (Staphylococcus aureus): 0.25 µg/mL (≈ 0.617 µM)
- MIC (Escherichia coli): 0.25 µg/mL (≈ 0.617 µM)
- MIC (Pseudomonas aeruginosa): 0.25 µg/mL (≈ 0.617 µM)
- MIC (Bacillus subtilis): 0.25 µg/mL (≈ 0.617 µM)
- MIC (Candida albicans): 0.25 µg/mL (≈ 0.617 µM)

Compound: O=C(c1ccc(Cl)cc1)c1cn(-c2ccccc2)nc1-c1ccc([N+](=O)[O-])s1
- MIC (Staphylococcus aureus): 0.125 µg/mL (≈ 0.305 µM)
- MIC (Escherichia coli): 0.125 µg/mL (≈ 0.305 µM)
- MIC (Pseudomonas aeruginosa): 0.125 µg/mL (≈ 0.305 µM)
- MIC (Bacillus subtilis): 0.125 µg/mL (≈ 0.305 µM)
- MIC (Candida albicans): 0.125 µg/mL (≈ 0.305 µM)

Compound: COc1ccc(-n2cc(C(=O)c3ccc(C)cc3)c(-c3ccc([N+](=O)[O-])s3)n2)cc1
- MIC (Staphylococcus aureus): 0.25 µg/mL (≈ 0.596 µM)
- MIC (Escherichia coli): 0.25 µg/mL (≈ 0.596 µM)
- MIC (Pseudomonas aeruginosa): 0.25 µg/mL (≈ 0.596 µM)
- MIC (Bacillus subtilis): 0.25 µg/mL (≈ 0.596 µM)
- MIC (Candida albicans): 0.25 µg/mL (≈ 0.596 µM)

Compound: OC(Cn1cncn1)(Cn1cncn1)c1ccc(F)cc1F [FLUCONAZOLE]
- MIC (Candida albicans): 0.25 µg/mL (≈ 0.816 µM)

Compound: NC(=O)N/N=C/c1ccc([N+](=O)[O-])o1 [NITROFURAZONE]
- MIC (Staphylococcus aureus): 0.25 µg/mL (≈ 1.26 µM)
- MIC (Escherichia coli): 0.25 µg/mL (≈ 1.26 µM)
- MIC (Pseudomonas aeruginosa): 0.25 µg/mL (≈ 1.26 µM)
- MIC (Bacillus subtilis): 0.25 µg/mL (≈ 1.26 µM)
